Experimental data from different studies.
Protocols differ between the studies behind these lines.
Target: Delta-type opioid receptor (Oprd1, Rattus norvegicus, UniProt P33533)
Setting: cell membranes

Compound	test	endpoint	value
N=C(N)NCCC[C@H]1NC(=O)[C@H](Cc2ccc(O)cc2)NC(=O)[C@H](CCCCN)NC(=O)[C@H](Cc2ccccc2)NC1=O	ligand displacement, radioligand	Ki	64 nM
Cc1cc(O)cc(C)c1C[C@H](N)C(=O)N[C@@H]1CCN(S(C)(=O)=O)c2ccc(CN3CCc4ccccc4C3)cc21	GTPγS binding, antagonist	Kb	0.85 nM
Cc1cc(O)cc(C)c1C[C@H](N)C(=O)N1CCc2ccc(Cc3cccc([N+](=O)[O-])c3)cc2C1	ligand displacement, radioligand	Ki	2.5 nM
Cc1cc(C)c(C[C@H](NC(=O)[C@@H](CCCNC(=N)N)NC(=O)[C@@H](N)Cc2c(C)cc(O)cc2C)C(=O)N[C@@H](CCCCN)C(N)=O)c(C)c1	ligand displacement, radioligand	Ki	329 nM
Cc1cc(O)cc(C)c1C[C@H](N)C(=O)N[C@@H]1CCN(C(=O)c2ccccc2)c2ccc(Cc3ccc4ccccc4c3)cc21	GTPγS binding, antagonist	Kb	15 nM
Cc1cccc(Cc2ccc3c(c2)CN(C(=O)[C@@H](N)Cc2c(C)cc(O)cc2C)CC3)c1	ligand displacement, radioligand	Ki	3 nM
Cc1cccc(C)c1C[C@H](NC(=O)[C@@H](CCCNC(=N)N)NC(=O)[C@@H](N)Cc1c(C)cc(O)cc1C)C(=O)N[C@@H](CCCCN)C(N)=O	ligand displacement, radioligand	Ki	105 nM
Cc1cc(O)cc(C)c1C[C@H](N)C(=O)N1CCc2ccc(Cc3ccccc3N)cc2C1	ligand displacement, radioligand	Ki	9 nM
Cc1cc(O)cc(C)c1C[C@H](C)C(=O)N[C@@H]1C/C=C\CC[C@@H](C(N)=O)NC(=O)[C@H](Cc2ccccc2)NC(=O)[C@H](Cc2ccccc2)NC1=O	ligand displacement, radioligand	Ki	7.67 nM
Cc1cc(O)cc(C)c1C[C@H](N)C(=O)N[C@H](CCCNC(=N)N)C(=O)N[C@@H](Cc1c(C)cccc1C(C)C)C(=O)N[C@@H](CCCCN)C(N)=O	ligand displacement, radioligand	Ki	77.1 nM
NC(N)=Nc1ccc2[nH]c3c(c2c1)C[C@@]1(O)[C@H]2Cc4ccc(O)c5c4[C@@]1(CCN2CC1CC1)[C@H]3O5	ligand displacement, radioligand	Ki	2.86 nM
Cc1cc(O)cc(C)c1C[C@H](N)C(=O)N1CCc2ccc(Cc3cccc(N)c3)cc2C1	ligand displacement, radioligand	Ki	5.5 nM
Cc1cc(O)cc(C)c1C[C@H](C)C(=O)N[C@@H]1CCCCC[C@@H](C(N)=O)NC(=O)[C@H](Cc2ccccc2)NC(=O)[C@H](Cc2ccccc2)NC1=O	ligand displacement, radioligand	Ki	18.7 nM
